Measurements: ChEMBL document CHEMBL1132206, “Design, synthesis, and in vitro activity of catamphiphilic reverters of multidrug resistance: discovery of a selective, highly efficacious chemosensitizer with potency in the nanomolar range” (J Med Chem, 1999)
Calls of active or inactive are those of the source. The calls are words filed in the database; no cut-off is given here.

Columns and labels:
Cavia porcellus [1] = species on record: Cavia porcellus; experiment: Potency expressed as EC50 for the negative inotropic activity.; assay type: functional
Cavia porcellus [2] = species on record: Cavia porcellus; experiment: Decrease in developed tension of the left atrium of guinea pig expressed as the negative inotropy.; assay type: functional, Cardiac atrium; parameters: concentration or dose not given beside the values
In short: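 Isolated guinea pig left atrium, electrically driven at 1 Hz. Read-out is the fall in developed tension at 5 × 10^-5 M, given as percent change from control (n = 5-6).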

Cavia porcellus [3] = species on record: Cavia porcellus; experiment: Potency expressed as EC30 for the negative chronotropic activity.; assay type: functional
Cavia porcellus [4] = species on record: Cavia porcellus; experiment: Potency expressed as IC50 for the vasorelaxant activity; 'i' means inactive.; assay type: functional
Cavia porcellus [5] = species on record: Cavia porcellus; experiment: Percent inhibition of calcium-induced contraction on K+ depolarized guinea pig aortic strip.; assay type: functional, Aorta; parameters: concentration or dose not given beside the values
K562 [6] = experiment: Percentage of the dead cells of K-562 cells was determined for the compound; assay type: ADME, cell-based; settings: human
In short: (§1)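 Doxorubicin-resistant K 562 cells were exposed to compound at 1 µM, and viability was scored by trypan blue exclusion. Dead cells above 20% counted as toxic.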

K562 [7] = experiment: Potency that causes a half maximal increase in nuclear concentration of pirarubicin.; assay type: functional, Homo sapiens
K562 [8] = experiment: The efficacy in reverting MDR was evaluated on human erythroleukemia K-562 cell line; assay type: functional
In short: (§2)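 Doxorubicin-resistant and sensitive K 562 cells in exponential growth were used in pH 7.25 HEPES buffer at 37 °C in quartz cuvettes. Pirarubicin uptake was followed as the fall in fluorescence at 590 nm (ex 480 nm). Steady-state nuclear pirarubicin was measured across a range of inhibitor concentrations. α = (CnRi − CnRo)/(CnS − CnRo); αmax is the maximal α, and [i]0.5 is the concentration giving α = 0.5 (mean ± SEM).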

Cavia porcellus [9] = species on record: Cavia porcellus; experiment: Decrease in atrial rate of the right atrium of guinea pig expressed as the negative chronotropy.; parameters: concentration or dose not given beside the values
K562 [10] = experiment: percentage of the dead cells of K-562 cells was determined for the concentration of 1 uM of the compound.; assay type: ADME, cell-based; settings: human, k562, 1 µM; in short: as §1
K562 [11] = experiment: The efficacy in reverting MDR was evaluated on erythroleukemia K-562 cell line.; assay type: functional, Homo sapiens; in short: as §2
Cavia porcellus [12] = species on record: Cavia porcellus; experiment: Potency expressed as EC30 for the negative chronotropic activity; 'i' means Inactive; assay type: functional

Compound | EC50 (Cavia porcellus [1]) | Activity (Cavia porcellus [2]) | EC30 (Cavia porcellus [3]) | IC50 (Cavia porcellus [4]) | Activity (Cavia porcellus [5]) | Dead cells (K562 [6]) | Potency (K562 [7]) | Alpha max (K562 [8]) | Activity (Cavia porcellus [9]) | Dead cells (K562 [10]) | Alpha max (K562 [11]) | EC30 (Cavia porcellus [12])
COc1ccc(C(C#N)(CC#CCN(C)C23CC4CC(CC(C4)C2)C3)C(C)C)cc1OC.Cl (stereo not given) | 2.91 µM | 66% | 0.37 µM | Inactive | 33% | 0% | 0.8 µM | 0.8 | 89% |  |  | 
COc1ccc(C(C#N)(CCCNCC2c3ccccc3-c3ccccc32)C(C)C)cc1OC.Cl (stereo not given) | 0.47 µM | 71% | 2.24 µM | Inactive | 26% | 100% |  |  | 68% |  |  | 
Cl.N#CC(CCCNC1c2ccccc2-c2ccccc21)(c1ccccc1)c1ccccc1 | 1.81 µM | 67% | 0.31 µM | Inactive | 37% | 0% | 0.3 µM | 0.8 | 57% |  |  | 
COc1ccc(CCN(C)CCCC(C#N)(c2ccc(OC)c(OC)c2)C(C)C)cc1OC (stereo not given) [VERAPAMIL] | 0.61 µM | 84% | 0.07 µM |  | 95% |  |  |  | 94% | 0% | 0.7 | 
Cl.N#CC(CCCNCc1cc2ccccc2c2ccccc12)(c1ccccc1)c1ccccc1 | 2.11 µM | 61% |  | Inactive | 3% |  |  |  | 38% | 100% |  | inactive
COc1ccc(C(C#N)(CC#CCN(C)C2c3ccccc3-c3ccccc32)C(C)C)cc1OC.Cl (stereo not given) | 0.35 µM | 71% |  | Inactive | 6% | 0% | 0.5 µM | 0.9 | 24% |  |  | inactive
CN(CCCC(C#N)(c1ccccc1)c1ccccc1)C1c2ccccc2-c2ccccc21.Cl | 0.9 µM | 55% |  | Inactive | 5% | 3% | 3 µM | 0.9 | 9% |  |  | inactive
COc1ccc(C(C#N)(CCCNC(c2ccccc2)c2ccccc2)C(C)C)cc1OC.Cl (stereo not given) | 0.66 µM | 73% | 0.69 µM | Inactive | 32% | 5% | 0.25 µM | 0.7 | 81% |  |  | 
COc1ccc(C(C#N)(CCCNC2c3ccccc3CCc3ccccc32)C(C)C)cc1OC.Cl (stereo not given) | 0.68 µM | 70% | 0.21 µM | Inactive | 24% | 10% | 0.3 µM | 0.8 | 86% |  |  | 
COc1ccc(C(C#N)(CCCN(C)CC2c3ccccc3-c3ccccc32)C(C)C)cc1OC.Cl (stereo not given) | 1.01 µM | 75% |  | Inactive | 11% | 3% | 2.2 µM | 0.5 | 31% |  |  | inactive
COc1ccc(C(C#N)(CCCNCC(c2ccccc2)c2ccccc2)C(C)C)cc1OC.Cl (stereo not given) | 0.83 µM | 89% | 0.54 µM | Inactive | 37% | 5% | 0.25 µM | 0.7 | 74% |  |  | 
COc1ccc(C(C#N)(CCCN(C)CC23CC4CC(CC(C4)C2)C3)C(C)C)cc1OC.Cl (stereo not given) | 1.17 µM | 68% | 0.7 µM | Inactive | 39% | 1% | 1.4 µM | 0.65 | 72% |  |  | 
COc1ccc(C(C#N)(CCCNCc2cc3ccccc3c3ccccc23)C(C)C)cc1OC.Cl (stereo not given) | 1.13 µM | 65% |  | Inactive | 19% |  |  |  | 43% | 100% |  | inactive
Cl.N#CC(CCCNCC(c1ccccc1)c1ccccc1)(c1ccccc1)c1ccccc1 | 2.15 µM | 75% | 1.16 µM | Inactive | 19% |  |  |  | 82% | 40% |  | 
COc1ccc(C(C#N)(CC#CCNC2c3ccccc3-c3ccccc32)C(C)C)cc1OC.Cl (stereo not given) | 1.1 µM | 77% | 8.25 µM | Inactive | 42% | 10% | 1.5 µM | 0.7 | 84% |  |  | 
COc1ccc(C(C#N)(CC#CCN(C)CC2c3ccccc3-c3ccccc32)C(C)C)cc1OC.Cl (stereo not given) | 1.11 µM | 78% |  | Inactive | 12% | 30% |  |  | 25% |  |  | inactive
Cl.N#CC(CCCNC1c2ccccc2CCc2ccccc21)(c1ccccc1)c1ccccc1 | 0.64 µM | 80% |  | Inactive | 5% | 3% | 0.5 µM | 0.5 | 5% |  |  | inactive
COc1ccc(C(C#N)(CCCNCc2c3ccccc3cc3ccccc23)C(C)C)cc1OC.Cl (stereo not given) | 1.11 µM | 55% | 0.86 µM | Inactive | 29% |  | 0.05 µM |  | 65% | 3% | 0.7 | 
COc1ccc(C(C#N)(CC#CCNC(c2ccccc2)c2ccccc2)C(C)C)cc1OC.Cl (stereo not given) | 1.54 µM | 69% |  | Inactive | 23% | 6% | 0.5 µM | 0.6 | 24% |  |  | inactive
COc1ccc(C(C#N)(CC#CCN(C)Cc2c3ccccc3cc3ccccc23)C(C)C)cc1OC.Cl (stereo not given) | 0.63 µM | 65% |  | Inactive | 46% |  |  |  | 39% | 30% |  | inactive
C=CCNc1nc(NCC=C)nc(N2CCC(NCC#CCC(C#N)(c3ccc(OC)c(OC)c3)C(C)C)CC2)n1.Cl (stereo not given) | 1.89 µM | 67% | 0.8 µM | Inactive | 16% |  | 0.2 µM |  | 81% | 0% | 0.9 | 
